NOD2-RIPK2 inh – NOD2-RIPK2 protein interaction inhibition; CHO BLA complementation NOD2-RIPK2, CCF4 ratio; inhibition, % at 4.98 µM; O43353; 0.38% of 360,000 active; in the data active means inhibition above about 21%;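 further: 0% = vehicle only and 100% = reference blocker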
TLR4 MyD88 comp – TLR4-MyD88 interaction inhibition in cells; O00206+Q99836; HeLa CL3-4 TLR4/MyD88 BLA complementation, FRET ratio; inhibition, % at 8.4 µM; 0.18% of 200,000 active; in the data active means inhibition above about 25%;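 further: 0% = vehicle and 100% = reference inhibitor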
Dynein transport – dynein cargo transport inhibition. 0.47% of 220,000 active. z-score, hits read low. 3617.4 mouse cells, GR-EGFP nuclear translocation imaging; test concentration mostly 20 µM; stimulated with dexamethasone, 1 µM; hits give low values;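 active means plate z-score of nuclear minus cytoplasmic receptor signal below a set negative limit, without overly bright fluorescence or cell loss, cut at about -3.5 in these data, passing the limit was not always enough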;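 further: z-score of nuclear minus cytoplasmic ring GR-EGFP intensity difference per well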
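Also added – dexamethasone, 1.0 µM final · Buffer or medium – tet-free, stripped-serum medium · Schedule – induction 48 h, compound 1 h, agonist 30 min · Detection – formaldehyde fixation, Hoechst nuclear stain, 10x automated fluorescence imaging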
ABHD5-PLIN5 inh – blocks binding of human ABHD5 to perilipin-5 | Q00G26+Q8WTS1 | Split G. princeps luciferase complementation, luminescence, 4 h | inhibition, % at 4 µM | 0.78% of 360,000 active;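 active means inhibition above the mean inhibition across every tested compound plus 3 SD, cut at about 22% in these data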;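 further: 0% = DMSO only wells and the 100% control is not disclosed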
TLR9-MyD88 block – blocks human TLR9 binding to MyD88; inhibition, % at 4.98 µM; CHO BLA complementation TLR9-MyD88, CCF4 FRET ratio; Q9NR96+Q99836; 0.21% of 340,000 active;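 active means inhibition above the mean over all tested compounds plus 3 SD, cut at about 21% in these data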;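 further: 0% = DMSO only wells and 100% = clavulanate BLA inhibitor control wells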
B2AR ag – agonists of human beta-2 adrenergic receptor inducing internalization; P07550; Am2.2-beta2AR cells, FAP receptor internalization, flow cytometry; response, % (test concentration not listed); 0.43% of 340,000 active; AID 504454;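 active means response above a set limit, near 3 SD of response in nonfluorescent compounds, cut at about 42% in these data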
NOD2-RIPK2 conf – confirmation of human NOD2-RIPK2 interaction inhibitors; shares compounds with NOD2-RIPK2 inh; CHO cells, NOD2-RIPK2 BLA complementation, CCF4 FRET; inhibition, % at 4.98 µM; 70% of 1,200 active;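 active means mean inhibition across replicates above a set limit taken from the earlier primary screen, cut at about 21% in these data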;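 further: 0% = DMSO-only wells and the high end = clavulanate BLA-blocked wells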
BLA counter – hits BLA reporter in NOD2-RIPK2 inhibitor counterscreen; inhibition, % at 4.98 µM; CHO BLA reporter, CCF4 FRET ratio; shares compounds with NOD2-RIPK2 inh; 57% of 1,200 active; AID 624371;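 active means mean inhibition above the low-control mean inhibition plus three low-control SD, cut at about 11% in these data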;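 further: 0% = DMSO only wells and 100% = clavulanate high control wells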
An asterisk follows results filed as active. Most compounds without a hit are left out; they make up all but 1.6% or so of the library.

How did C/C(=N\NC(N)=S)C1=CCC2C3CC[C@H]4CC(O)CC[C@]4(C)C3CC[C@]12C (some centres not stated) do in these assays?
NOD2-RIPK2 inh: -6.0; ABHD5-PLIN5 inh: -14.2; TLR9-MyD88 block: -3.3; B2AR ag: 15.3

How did Cc1cc(N(CC(=O)NC(C)C)S(C)(=O)=O)ccc1Br do in these assays?
NOD2-RIPK2 inh: 24.2*; TLR4 MyD88 comp: 1.9; Dynein transport: 0.0901; ABHD5-PLIN5 inh: -3.0; TLR9-MyD88 block: -12.9; B2AR ag: -8.6; NOD2-RIPK2 conf: -6.7; BLA counter: -3.3

What do the screens show for `O=C(O)C(CCc1ccccc1)N1CCOCC1` (configuration not stated)?
NOD2-RIPK2 inh: -4.3; ABHD5-PLIN5 inh: 0.9; TLR9-MyD88 block: 2.6

How did CC(=O)N1C[C@H]2CON(C)[C@H]2C[C@H]1c1ccccc1 do in these assays?
NOD2-RIPK2 inh: -10.0; ABHD5-PLIN5 inh: 3.0

How did COC(=O)c1ccc(N2C(c3cc(OC)cc(OC)c3)=Cc3ccc(-c4ccc(C(N)=O)cc4)cc3C2CC(=O)C2CC2)cc1 (configuration not stated) do in these assays?
NOD2-RIPK2 inh: 34.4*; ABHD5-PLIN5 inh: 8.6; NOD2-RIPK2 conf: 35.7*; BLA counter: 58.5*

How did CC1(C(=O)Nc2ccc3nc[nH]c3c2)CCN1C(=O)c1ccccc1CCc1ccccc1 (configuration not stated) do in these assays?
NOD2-RIPK2 inh: 5.4; ABHD5-PLIN5 inh: 10.8

What do the screens show for `COc1ccc(NC(=O)C(c2ccc(C(F)(F)F)cc2)n2c(=O)c(-c3cc4ccccc4[nH]3)nc3ccccc32)cc1` (configuration not stated)?
NOD2-RIPK2 inh: 41.1*; ABHD5-PLIN5 inh: -9.6; NOD2-RIPK2 conf: 38.0*; BLA counter: 63.8*

How did CC(=O)Nc1ccc(Sc2ccc([N+](=O)[O-])o2)cc1 do in these assays?
NOD2-RIPK2 inh: 29.0*; ABHD5-PLIN5 inh: 10.9; TLR9-MyD88 block: 6.6; B2AR ag: 38.2; NOD2-RIPK2 conf: 46.8*; BLA counter: 15.7*

Results for CC1=C/C(=N\OS(=O)(=O)c2ccccc2)C(C)=CC1=O ?
NOD2-RIPK2 inh: 53.6*; TLR4 MyD88 comp: -0.8; Dynein transport: -3.38; ABHD5-PLIN5 inh: 7.3; TLR9-MyD88 block: 11.8; B2AR ag: 20.4; NOD2-RIPK2 conf: 51.1*; BLA counter: 13.5*

Results for O=[N+]([O-])c1cc(S(=O)(=O)Oc2ccccc2)ccc1Cl ?
NOD2-RIPK2 inh: 57.8*; ABHD5-PLIN5 inh: 3.6; TLR9-MyD88 block: 15.8; B2AR ag: 40.8; NOD2-RIPK2 conf: 15.9; BLA counter: 0.6

Results for C=CCSc1nnc(CNS(=O)(=O)c2ccc(C)cc2)n1C ?
NOD2-RIPK2 inh: 3.5; ABHD5-PLIN5 inh: -3.6; TLR9-MyD88 block: 1.7; B2AR ag: -1.5

How did Cc1cc(=O)oc2c(O)c(O)ccc12 do in these assays?
NOD2-RIPK2 inh: 5.7; ABHD5-PLIN5 inh: 4.9; TLR9-MyD88 block: -1.1; B2AR ag: -4.7

What do the screens show for `Cc1cccc(C)c1NC(=O)C(c1ccc(C#N)cc1)n1c(=O)c(-c2cc3ccccc3[nH]2)nc2ccccc21` (configuration not stated)?
NOD2-RIPK2 inh: 58.1*; ABHD5-PLIN5 inh: 3.1; NOD2-RIPK2 conf: 54.8*; BLA counter: 73.5*

How did CCOC(=O)C1=C(COC(=O)[C@@H]2CCCN2S(=O)(=O)c2ccc(C)cc2)NC(=O)NC1C (some centres not stated) do in these assays?
NOD2-RIPK2 inh: 1.7; ABHD5-PLIN5 inh: 0.3; TLR9-MyD88 block: -9.8; B2AR ag: -4.1

How did O=C(NCc1ccccc1)C(c1cccc2ccccc12)n1c(=O)c(-c2cc3ccccc3[nH]2)nc2ccccc21 (configuration not stated) do in these assays?
NOD2-RIPK2 inh: 43.1*; ABHD5-PLIN5 inh: 8.2; NOD2-RIPK2 conf: 40.8*; BLA counter: 65.8*

How did COc1ccc(OC)c(/C=C/C(=O)OCC(=O)N2C(C)CCCC2C)c1 (configuration not stated) do in these assays?
NOD2-RIPK2 inh: 21.4*; ABHD5-PLIN5 inh: 4.1; TLR9-MyD88 block: 1.1; B2AR ag: -1.4; NOD2-RIPK2 conf: 5.2; BLA counter: 0.1

Results for COc1ccc(C(C)=O)cc1Cn1c(C)c(C(=O)NCc2cccc(C)c2)sc1=O ?
NOD2-RIPK2 inh: -3.4; ABHD5-PLIN5 inh: -6.5

How did CCCCCCCCN1C(=O)[C@H](CC(=O)NCc2cccc(C(F)(F)F)c2)C[C@@]2(C(=O)OCC)CCC=C12 do in these assays?
NOD2-RIPK2 inh: -13.0; ABHD5-PLIN5 inh: -2.3

Results for CCc1ccc(C(=O)Cn2ncc(Cl)c(Cl)c2=O)cc1 ?
NOD2-RIPK2 inh: 34.3*; TLR4 MyD88 comp: 12.4; Dynein transport: -2.04; ABHD5-PLIN5 inh: 3.1; TLR9-MyD88 block: 19.3; B2AR ag: 39.8; NOD2-RIPK2 conf: 39.9*; BLA counter: 8.7

What do the screens show for `C[C@@H]1CN([C@@H](C)CO)C(=O)c2cc(-c3ccccc3F)cnc2O[C@H]1CN(C)Cc1cccc(F)c1`?
NOD2-RIPK2 inh: 0.8; ABHD5-PLIN5 inh: -11.8; TLR9-MyD88 block: -3.9

How did COc1ccc(C(=O)C=Cc2cccs2)c(O)c1 do in these assays?
NOD2-RIPK2 inh: -8.4; ABHD5-PLIN5 inh: 19.9; TLR9-MyD88 block: -7.6; B2AR ag: 4.4

What do the screens show for `COCC(=O)Nc1nc2n(n1)C(c1ccccc1)CC(c1ccc(OC)cc1)N2` (configuration not stated)?
NOD2-RIPK2 inh: 28.0*; TLR4 MyD88 comp: -2.1; Dynein transport: 1.82; ABHD5-PLIN5 inh: 2.3; TLR9-MyD88 block: 13.2; B2AR ag: -5.9; NOD2-RIPK2 conf: 25.8*; BLA counter: 25.8*

What do the screens show for `O=C(CCNc1ccc(F)cc1)c1cccc([N+](=O)[O-])c1`?
NOD2-RIPK2 inh: -10.4; TLR4 MyD88 comp: 5.3; Dynein transport: 1.85; ABHD5-PLIN5 inh: -6.2; TLR9-MyD88 block: 2.2; B2AR ag: -3.9

How did CC1CCC(NC(=O)c2cccc(S(=O)(=O)N3CCN(c4ccc(F)cc4)CC3)c2)CC1 (configuration not stated) do in these assays?
NOD2-RIPK2 inh: 8.8; ABHD5-PLIN5 inh: 0.6; TLR9-MyD88 block: 3.3; B2AR ag: 6.6

Results for O=C(NCc1ccccc1)C(CCc1ccccc1)n1c(=O)c(-c2cc3ccccc3[nH]2)nc2ccccc21 (configuration not stated) ?
NOD2-RIPK2 inh: 50.1*; ABHD5-PLIN5 inh: 10.2; NOD2-RIPK2 conf: 46.4*; BLA counter: 68.8*

Results for C=C(CN(C)C)C(=O)c1ccc(C)cc1C ?
NOD2-RIPK2 inh: 33.2*; ABHD5-PLIN5 inh: 59.8*; TLR9-MyD88 block: 10.9; B2AR ag: 29.4; NOD2-RIPK2 conf: 93.6*; BLA counter: 30.2*

How did CNc1ccc2ncc(-c3ccc(OC)c(OC)c3)n2n1 do in these assays?
NOD2-RIPK2 inh: -10.9; ABHD5-PLIN5 inh: 1.3

Assay outcomes from PubChem.
